# Legend:
# Type in all cases: subcellular, Brain
# D(2) dopamine receptor = D(2) dopamine receptor (Rattus norvegicus, UniProt P61169); assay: The compound has been evaluated for its binding affinity towards Dopamine receptor D2 by displacing the radioligand [3H]YM-09151-2 (0.5 nM) in rat striatal synaptosomes.
# Method in brief: (§1)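 Rat striatal synaptosomes were incubated with a ³H-labelled radioligand. Nonspecific binding was defined with excess unlabelled ligand and subtracted: SCH23390 for D1, sulpiride for D2 and GBR12909 for the dopamine transporter. Ki was calculated from IC50 as IC50/(1+[L]/KD), where [L] is the radioligand concentration and KD its dissociation constant.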
# D(1A) dopamine receptor = D(1A) dopamine receptor (Rattus norvegicus, UniProt P18901); assay: The compound has been evaluated for its binding affinity towards Dopamine receptor D1 by displacing the radioligand [3H]SCH-23390 (1.5 nM) in rat striatal synaptosomes.; method in brief: as §1
# [1] = target: Sodium-dependent dopamine transporter (Rattus norvegicus, UniProt P23977); assay: The compound has been evaluated for its binding affinity towards Dopamine transporter by displacing the radioligand [3H]GBR-12935 (1.0 nM) in rat striatal synaptosomes.; method in brief: as §1
# Sequence of Sodium-dependent dopamine transporter (P23977 whole entry): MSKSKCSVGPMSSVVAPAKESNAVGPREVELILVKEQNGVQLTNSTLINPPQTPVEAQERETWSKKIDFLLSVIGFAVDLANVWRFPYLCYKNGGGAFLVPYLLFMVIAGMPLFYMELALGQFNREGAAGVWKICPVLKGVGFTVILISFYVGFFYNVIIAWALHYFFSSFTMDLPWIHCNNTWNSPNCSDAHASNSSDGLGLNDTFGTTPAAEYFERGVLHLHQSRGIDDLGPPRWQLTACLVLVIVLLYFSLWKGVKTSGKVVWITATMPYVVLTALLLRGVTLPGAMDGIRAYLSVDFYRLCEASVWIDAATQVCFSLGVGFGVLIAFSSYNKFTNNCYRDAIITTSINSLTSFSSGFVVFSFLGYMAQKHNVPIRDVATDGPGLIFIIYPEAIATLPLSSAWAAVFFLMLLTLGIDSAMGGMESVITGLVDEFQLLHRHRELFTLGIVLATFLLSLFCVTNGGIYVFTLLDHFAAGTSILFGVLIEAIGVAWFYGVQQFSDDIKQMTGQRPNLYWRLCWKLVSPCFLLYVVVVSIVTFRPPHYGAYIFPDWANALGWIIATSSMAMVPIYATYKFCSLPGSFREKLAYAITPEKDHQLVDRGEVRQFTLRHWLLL
# Sequence of D(2) dopamine receptor (P61169 whole entry): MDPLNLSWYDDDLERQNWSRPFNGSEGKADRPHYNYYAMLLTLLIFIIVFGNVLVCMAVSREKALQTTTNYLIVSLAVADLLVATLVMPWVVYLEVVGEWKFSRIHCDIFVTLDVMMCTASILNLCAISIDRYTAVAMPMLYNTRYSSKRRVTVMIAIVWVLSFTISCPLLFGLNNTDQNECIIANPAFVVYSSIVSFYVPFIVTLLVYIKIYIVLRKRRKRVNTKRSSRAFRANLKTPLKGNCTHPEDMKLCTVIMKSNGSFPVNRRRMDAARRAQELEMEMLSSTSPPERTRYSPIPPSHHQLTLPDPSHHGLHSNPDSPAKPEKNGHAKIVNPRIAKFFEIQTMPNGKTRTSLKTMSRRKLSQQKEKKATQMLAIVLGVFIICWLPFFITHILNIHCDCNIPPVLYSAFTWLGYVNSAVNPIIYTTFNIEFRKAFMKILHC
# Sequence of D(1A) dopamine receptor (P18901 whole entry): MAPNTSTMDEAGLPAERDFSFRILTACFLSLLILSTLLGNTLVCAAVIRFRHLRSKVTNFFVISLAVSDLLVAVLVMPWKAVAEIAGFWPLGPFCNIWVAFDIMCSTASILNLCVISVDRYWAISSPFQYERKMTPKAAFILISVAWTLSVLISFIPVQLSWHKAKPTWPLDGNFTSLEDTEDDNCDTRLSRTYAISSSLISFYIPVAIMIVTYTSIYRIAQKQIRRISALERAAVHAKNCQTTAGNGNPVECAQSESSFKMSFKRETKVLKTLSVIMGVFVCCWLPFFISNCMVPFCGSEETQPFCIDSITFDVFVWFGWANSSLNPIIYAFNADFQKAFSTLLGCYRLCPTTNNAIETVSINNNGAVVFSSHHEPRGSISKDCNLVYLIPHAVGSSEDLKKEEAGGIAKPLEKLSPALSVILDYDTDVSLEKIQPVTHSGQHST
Ki (D(2) dopamine receptor),Ki (D(1A) dopamine receptor),Ki [1],SMILES
0.64 µM,9.27 µM,57.6 µM,Oc1cc2c(cc1O)C(Cc1ccccc1)NCC2 (centres undefined)
3.57 µM,249 µM,36.6 µM,c1ccc(CC2NCCc3ccccc32)cc1 (centres undefined)
8.79 µM,175 µM,21.5 µM,Oc1ccc(CC2NCCc3ccccc32)cc1O (centres undefined)
